For orientation: IC50 means the concentration that gives 50% inhibition. A higher IC50 goes with lower potency.

Where only a bound is given, the exact number is not on record here.

This test addresses Protein farnesyltransferase (Bos taurus, UniProt P29702+P49355). Kind of test: Inhibition of bovine brain farnesyltransferase (FTase) farnesylation of viral K-Ras. In a few lines: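 Partially purified bovine brain farnesyltransferase, used as a crude dialysate. Substrates were viral K-Ras protein and [3H]farnesyl pyrophosphate. It was calculated by comparing untreated enzyme activity with activity at known inhibitor concentrations.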
For `O=C1CC(c2ccc(Br)cc2)[C@H]([N+](=O)[O-])[C@@H](c2ccc(O)cc2)N1Cc1cccnc1` (stereo not given in full), the 50% inhibitory concentration (IC50) was > 3700 nM.
With `O=C1CC(c2cccc(Br)c2)[C@H]([N+](=O)[O-])[C@@H](c2ccc(O)cc2)N1Cc1ccncc1` (stereo not given in full) the figure was > 3700 nM.
With `Cc1cccc(C2CC(=O)N(Cc3cccnc3)[C@H](c3ccc(O)cc3)[C@H]2[N+](=O)[O-])c1` (stereo not given in full) the figure was 410 nM; with `Nc1cc([C@@H]2[C@@H]([N+](=O)[O-])C(c3ccccc3Br)CC(=O)N2Cc2cccnc2)ccc1O` (stereo not given in full), 97 nM; with `COc1ccc([C@@H]2[C@@H]([N+](=O)[O-])C(c3ccccc3Br)CC(=O)N2Cc2cccnc2)cc1` (stereo not given in full), > 1200 nM.
With `N[C@H]1C(c2cccc(Br)c2)CC(=O)N(Cc2cccnc2)[C@@H]1c1ccc(O)cc1` (stereo not given in full) the figure was > 3700 nM; with `O=C1CC(c2cccc(Cl)c2)[C@H]([N+](=O)[O-])[C@@H](c2ccc(O)cc2)N1Cc1cccnc1` (stereo not given in full), 320 nM.
As for `O=C1CC(c2ccccc2Br)[C@H]([N+](=O)[O-])[C@@H](c2ccc(O)c(CO)c2)N1Cc1cccnc1` (stereo not given in full), the concentration for half-maximal inhibition (IC50) is > 1200 nM.
To `O=C1CC(c2cccc(Br)c2)[C@H](NO)[C@@H](c2ccc(O)cc2)N1Cc1cccnc1` (stereo not given in full) belongs > 3700 nM.
With `O=[N+]([O-])[C@H]1C(c2ccccc2Br)C=CN(Cc2cccnc2)[C@@H]1c1ccc(O)c(O)c1` (stereo not given in full) the figure was 13 nM; with `O=C1CC(c2cccc(Br)c2)[C@H]([N+](=O)[O-])[C@@H](c2ccc(O)cc2)N1Cc1ccc[n+]([O-])c1` (stereo not given in full), > 3700 nM.
To `O=C1CC(c2ccccc2Br)[C@H]([N+](=O)[O-])[C@@H](c2ccc(O)c(O)c2)N1Cc1cccnc1` (mixture of isomers) belongs 46 nM; to `O=[N+]([O-])[C@H]1C(c2ccccc2Br)CCN(Cc2cccnc2)[C@@H]1c1ccc(O)cc1` (mixture of isomers), 8.2 nM; to `O=C1CC(c2ccccc2Br)[C@H]([N+](=O)[O-])[C@@H](c2ccc(O)cc2)N1Cc1cccnc1` (mixture of isomers), 140 nM.
Take `O=[N+]([O-])[C@H]1C(c2ccccc2Br)CCN(Cc2cccnc2)[C@@H]1c1ccc(O)c(O)c1` (mixture of isomers): the 50% inhibitory concentration (IC50) was 3.7 nM.
With `O=C1CC(c2ccccc2Br)[C@H]([N+](=O)[O-])[C@@H](c2ccc(O)c(O)c2)N1Cc1cccnc1` (single isomer, unassigned; (+)) the figure was 30 nM; with `O=[N+]([O-])[C@H]1C(c2ccccc2Br)CCN(Cc2cccnc2)[C@@H]1c1ccc(O)cc1` (single isomer, unassigned; (+)), 5.8 nM.
With `O=C1CC(c2ccccc2Br)[C@H]([N+](=O)[O-])[C@@H](c2ccc(O)cc2)N1Cc1cccnc1` (single isomer, unassigned; (+)) the figure was 75 nM; with `O=[N+]([O-])[C@H]1C(c2ccccc2Br)CCN(Cc2cccnc2)[C@@H]1c1ccc(O)c(O)c1` (single isomer, unassigned; (+)), 1.9 nM; with `O=C1CC(c2ccccc2Br)[C@H]([N+](=O)[O-])[C@@H](c2ccc(O)c(O)c2)N1Cc1cccnc1` (single isomer, unassigned; (-)), 1200 nM.
To `O=[N+]([O-])[C@H]1C(c2ccccc2Br)CCN(Cc2cccnc2)[C@@H]1c1ccc(O)cc1` (single isomer, unassigned; (-)) belongs > 310 nM; to `O=C1CC(c2ccccc2Br)[C@H]([N+](=O)[O-])[C@@H](c2ccc(O)cc2)N1Cc1cccnc1` (single isomer, unassigned; (-)), 950 nM.
Consider `O=C1CC(c2cccc(Br)c2)[C@H]([N+](=O)[O-])[C@@H](c2ccc(O)cc2)N1Cc1cccnc1` (stereo in doubt), for which half-maximal inhibition (IC50) required 420 nM. This IC50 lies about 2.3-fold lower than the previous one.
In turn, `O=C1CC(c2cccc(Br)c2)[C@H]([N+](=O)[O-])[C@@H](c2ccc(O)cc2)N1Cc1cccnc1` (stereo in doubt; 1) gave a half-maximal inhibitory concentration (IC50) of 350 nM.
To `O=[N+]([O-])[C@H]1C(c2ccccc2Br)CCN(Cc2cccnc2)[C@@H]1c1ccc(O)c(O)c1` (stereo in doubt; 8-(-)) belongs > 310 nM.

These data come from ChEMBL document CHEMBL1145793, “Discovery and structure-activity relationships of novel piperidine inhibitors of farnesyltransferase” (J Med Chem, 2003).
